Bioassay records from PubChem.
E-sel inducer: induces E-selectin expression in human endothelial cells; actives 0.37% (n = 260,000); HUVEC E-selectin immunofluorescence imaging; normalized: neutral wells 0, TNF-alpha wells 100; activation, % at 7.58 µM; P16581;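 active = mean E-selectin-positive cell signal at least 10% of the positive control, reached in at least 60% of replicates, without over 20% cell loss; inconclusive = no rule given, readout overlaps actives, possibly toxicity-flagged; inactive = the rest, including those meeting only one limit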
Target sequence (P16581 whole entry, looked up): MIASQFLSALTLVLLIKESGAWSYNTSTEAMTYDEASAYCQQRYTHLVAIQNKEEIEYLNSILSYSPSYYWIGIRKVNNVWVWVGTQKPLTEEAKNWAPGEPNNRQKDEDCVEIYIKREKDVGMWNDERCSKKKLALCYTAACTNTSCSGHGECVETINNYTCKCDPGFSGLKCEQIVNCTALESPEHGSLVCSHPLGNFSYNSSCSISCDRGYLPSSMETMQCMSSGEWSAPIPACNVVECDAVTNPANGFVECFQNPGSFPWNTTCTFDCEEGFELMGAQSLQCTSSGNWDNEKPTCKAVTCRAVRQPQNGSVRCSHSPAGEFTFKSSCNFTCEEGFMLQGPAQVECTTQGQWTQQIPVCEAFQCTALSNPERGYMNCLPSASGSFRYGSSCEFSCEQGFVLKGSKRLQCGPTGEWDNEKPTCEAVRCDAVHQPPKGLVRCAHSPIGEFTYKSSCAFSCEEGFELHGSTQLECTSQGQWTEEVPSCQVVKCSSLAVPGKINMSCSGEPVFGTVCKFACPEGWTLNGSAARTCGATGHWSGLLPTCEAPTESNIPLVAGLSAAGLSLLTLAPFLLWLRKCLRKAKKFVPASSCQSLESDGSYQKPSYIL
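Read-out: % PE-positive cells | Test system: HUVEC | Doses: One compound dose added by pin transfer | Buffer or medium: EGM-2 over gelatin coat | Signal: Immunofluorescence imaging | Benchmarks: TNF-alpha, DMSO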
DENV2 CPE: protects cells from dengue virus 2 cytopathic effect. AID 651640. CPE inhibition, % at 9.99 µM. actives 1.7% (n = 350,000). DENV2-infected cells, cytopathic effect rescue, plate reader; in the data active = CPE inhibition above about 20%, passing the limit was not always enough; inconclusive = no clear call, values can overlap the other calls; tested in BHK-21 cells
C2C12 statin: protects C2C12 myotubes from simvastatin toxicity | ATP luminescence, 48 h; scaled: DMSO 0, geranylgeraniol control 100 | actives 0.78% (n = 330,000) | rescue of ATP level, % at 7.49 µM;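 active = mean ATP rescue above about 67%, or every replicate alone reaching that limit, limit read from the data, passing the limit was not always enough; inconclusive = no clear call, values can overlap the other calls; inactive = mean under the limit and some replicate under it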;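 also: myotubes were challenged with 10 µM simvastatin during compound exposure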
Hits are given with their value; 0 = inactive; ? = inconclusive; - = not tested or not shown; ! = not confirmed by another sample. Hits are enriched below; roughly 2.2% of the tested compounds scored in any of these assays.

SMILES	E-sel inducer	DENV2 CPE	C2C12 statin
CO[C@H]1CN(C)C(=O)c2ccc(NS(=O)(=O)c3ccc(Cl)cc3)cc2OC[C@H](C)NC[C@@H]1C	0	0	-
C[C@H](CO)N1C[C@H](C)[C@@H](CN(C)S(C)(=O)=O)OCCCC[C@H](C)Oc2ccc(NS(=O)(=O)c3ccc(F)cc3)cc2C1=O	0	0	0
CN1CCS/C1=C/C=C1\SC(=S)N(CC(=O)O)C1=O	0	0	0
O=C(O)C[C@H]1C[C@@H]2c3cc(NC(=O)Cc4ccncc4)ccc3O[C@@H]2[C@@H](CO)O1	0	89.8	0
C[C@H]1CN([C@@H](C)CO)C(=O)Cc2cc(NC(=O)C3CCCCC3)ccc2O[C@@H]1CN(C)Cc1ccc(-c2ccccc2)cc1	0	?	0
O=C(NCC1CC1)[C@H]1[C@H](CO)[C@H]2Cn3c(cccc3=O)[C@H]2N1C(=O)Nc1ccccc1	0	-	0
COc1ccc2c3c(n(C)c2c1)[C@H](CO)N(Cc1nccs1)CC31CCN(C)CC1	0	0	-
C[C@H]1CN([C@@H](C)CO)C(=O)c2cccc(NC(=O)C3CC3)c2O[C@H]1CN(C)CC1CCCCC1	0	0	0
COc1ccc(CN(C)C[C@H]2Oc3c(NC(=O)Nc4ccc(F)cc4)cccc3C(=O)N([C@H](C)CO)C[C@H]2C)cc1	0	0	0
CCCNC(=O)C[C@@H]1CC[C@@H]2[C@H](COc3ccc(NC(=O)c4cccc(C(F)(F)F)c4)cc3C(=O)N2C)O1	0	0	0
N#Cc1cccc(-c2ccc(C3[C@@H]4CN(C(=O)c5ccc6c(c5)OCO6)C[C@H]3N4)cc2)c1 (some centres undefined)	0	?	-
CO[C@H]1CN(C)C(=O)c2ccc(NS(=O)(=O)c3ccccc3)cc2OC[C@H](C)N(C)C[C@@H]1C	0	0	-
COc1cc2oc3ccccc3c2cc1N(CC(=O)N(C)C)S(=O)(=O)c1ccc(C)cc1	-	-	0
Cc1sc2ncnc(N3CCC(C(=O)Nc4ccc(Cl)c(Cl)c4)CC3)c2c1C	0	0	0
C/C=C/c1ccc([C@H]2[C@@H](CO)N(CC3CCCC3)[C@@H]2CNC(=O)NC(C)C)cc1	0	0	-
C[C@@H]1CN([C@H](C)CO)C(=O)c2cccc(NC(=O)C3CC3)c2O[C@H]1CN(C)CC1CC1	111.3	0	0
O=C(COC(=O)c1cnccn1)NCc1ccccc1Cl	0	?	0
CCS(=O)(=O)Nc1ccc2c(c1)C(=O)N(C)C[C@@H](OC)[C@@H](C)CN[C@H](C)CO2	0	55	0
C[C@H]1CN([C@@H](C)CO)C(=O)c2cccc(NC(=O)CCCCCC(=O)Nc3ccccc3N)c2O[C@H]1CN(C)Cc1ccc(-c2ccccc2)cc1	0	0	-
N#C[C@@H]1[C@H](c2ccc(C#Cc3cccc(F)c3)cc2)[C@@H](CO)N1C(=O)C1CC1	0	0	0
Cc1cc(Oc2ccccc2)nc(-c2ccccc2O)n1	-	-	104
O=C(NCCCN1CCc2ccccc2C1)Nc1ccc(Cl)cc1	-	-	87
COc1ccc(N(CC(=O)NCc2ccco2)S(C)(=O)=O)cc1	-	-	0
C[C@@H]1COC(=O)[C@@H](CC(=O)OC(C)(C)C)C/C=C\C[C@@H](CC(=O)NCCO)C(=O)N1	-	24.2	0
COc1ccc(CN(C)C[C@@H]2OCCCC[C@H](C)Oc3ccc(NC(=O)Nc4ccccc4)cc3C(=O)N([C@H](C)CO)C[C@H]2C)cc1	0	38.6	-
SMILES	E-sel inducer	DENV2 CPE	C2C12 statin
Cc1nn(C)cc1NC(=O)C[C@@H]1CC[C@H]2[C@@H](COc3ccc(NC(=O)C4CCC4)cc3C(=O)N2C)O1	0	-	0
CO[C@H]1CN(C)C(=O)c2cc(NC(=O)CC(F)(F)F)ccc2OC[C@H](C)N(C(=O)C2CCOCC2)C[C@@H]1C	0	27	-
COc1ccc(NC(=O)Nc2ccc3c(c2)[C@H]2C[C@H](CC(=O)N4CCc5ccccc5C4)O[C@H](CO)[C@H]2O3)cc1	0	0	0
CCCNC(=O)N[C@@H]1CC[C@H](CCNS(=O)(=O)c2cccc(F)c2)O[C@H]1CO	0	0	0
CC(=O)N1[C@H](CO)[C@H](c2ccc(-c3ccccc3F)cc2)[C@@H]1CNC(C)C	0	0	-
Cc1ccc(S(=O)(=O)Nc2ccc3c(c2)C(=O)N([C@H](C)CO)C[C@@H](C)[C@H](CN(C)Cc2ccc(C(=O)Nc4ccccc4N)cc2)O3)cc1	0	0	-
COc1ccccc1C(=O)N1[C@@H](C(C)C)COc2cc(Br)ccc2S1(=O)=O	0	78	0
CCNC(=O)[C@H]1[C@H](CO)[C@H]2Cn3c(ccc(-c4ccccc4F)c3=O)[C@@H]1N2CCC(F)(F)F	0	0	0
C[C@@H]1CCCCO[C@H](CN(C)C(=O)Nc2ccc(C(F)(F)F)cc2)[C@H](C)CN([C@H](C)CO)C(=O)c2cc(NS(=O)(=O)c3ccc(F)cc3)ccc2O1	-	71	-
CC(SCc1cn2cc(Cl)ccc2n1)C(=O)O (centres undefined)	-	-	108
C[C@H]1CN([C@@H](C)CO)C(=O)Cc2cc(NC(=O)Nc3ccc(F)cc3)ccc2O[C@@H]1CN(C)C(=O)Nc1ccc2c(c1)OCO2	0	0	0
CO[C@@H]1CN(C)C(=O)c2ccc(NC(=O)c3ccccn3)cc2OC[C@@H](C)N(C(=O)Nc2ccccc2Cl)C[C@H]1C	-	-	0
Cc1ccc(S(=O)(=O)Nc2ccc3c(c2)C(=O)N([C@@H](C)CO)C[C@@H](C)[C@H](CN(C)S(=O)(=O)c2cn(C)cn2)O3)cc1	0	0	0
COC(=O)C1=C(C)N(Cc2ccccc2C(F)(F)F)C(=NCc2ccc(OC)cc2)NC1c1ccc(Cl)cc1 (centres undefined)	0	0	-
COC(=O)c1scc(C)c1NC(=O)c1ccc(Cl)cc1	-	-	0
C/C=C/c1ccc(C2[C@H]3CNC[C@@H]2N3S(=O)(=O)c2ccccc2C)cc1 (some centres undefined)	0	20.4!	-
COc1ccc2c3c(n(C)c2c1)[C@H](CO)NCC31CN(Cc2ccc(F)cc2)C1	0	0	-
COc1ccccc1S(=O)(=O)N[C@H]1CC[C@@H](CCn2cc(C3CCCC3)nn2)O[C@@H]1CO	0	0	-
COc1ccccc1NC(=O)COC(=O)c1cnc(C)cn1	-	0	0
O=C(Cc1cccc(NC(=O)C2CCN(C(=O)C3CCCC3)CC2)c1)Nc1cccc(C(=O)N2CCCCC2)c1	0	43	0
CCC(=O)Nc1ccc2c(c1)C(=O)N(C)[C@@H]1CC[C@H](CC(=O)NC3CCCC3)O[C@H]1CO2	0	43	0
Cc1noc(C)c1NC(=O)N(C)C[C@@H]1OCCCC[C@H](C)Oc2ccc(NS(=O)(=O)c3c(C)noc3C)cc2C(=O)N([C@@H](C)CO)C[C@H]1C	0	0	0
C[C@@H]1CN([C@@H](C)CO)C(=O)c2cc(NC(=O)CCN3CCOCC3)ccc2O[C@H]1CN(C)C(=O)Nc1ccccc1	0	0	0
C[C@@H]1CN([C@@H](C)CO)C(=O)c2c(c3ccccc3n2C)-c2ccccc2CO[C@@H]1CN(C)C(=O)[C@@H]1CCCN1C	0	0	0
